ChEMBL document CHEMBL4706527, “Identification of novel quinoline analogues bearing thiazolidinones as potent kinase inhibitors for the treatment of colorectal cancer” (Eur J Med Chem, 2020)
Activity calls are given as the source filed them. The calls are words filed in the database; no cut-off is given here.

What was measured:
[1] = system: FHC; experiment: Cytotoxicity aganist human FHC at 10 ug/ml measured after 72 hrs by IncuCyte live-cell imaging assay
[2] = system: HT-29; experiment: Cell cycle arrest in human HT-29 cells assessed as accumulation in G2/M phase at 3 ug/ml incubated for 48 hrs by propidium iodide base flow cytometry analysis (reference value: 2.4%); format: functional; settings: dose 3 µg/ml
[3] = system: HT-29; experiment: Cytotoxicity against human HT-29 cells assessed as reduction in cell viability measured after 36 hrs by MTT assay; format: functional, cell-based; settings: dose 0.56-1.67 µg/ml
[4] = system: HT-29; experiment: Antiproliferative activity against human HT-29 cells assessed as dead cells by measuring green fluorescent cells at 5 ug/mL for 72 hrs by IncuCyte live-cell imaging assay; format: functional, cell-based; settings: dose 5.0 µg/ml
Procedure, shortened: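 HT-29 cells (5×10^3 per well) in DMEM with 10% FBS at 37 °C, 5% CO2; compound added after 24 h culture. YOYO-1 iodide added, green-fluorescent cells counted as dead; live-cell imaging every 2 h for 72 h; three replicates; mean ± SD of three independent experiments.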

[5] = system: HT-29; experiment: Cell cycle arrest in human HT-29 cells assessed as accumulation in G0/G1 phase at 3 ug/ml incubated for 48 hrs by propidium iodide base flow cytometry analysis (reference value: 71.6%); format: functional; settings: dose 3 µg/ml
[6] = system: FHC; experiment: Cytotoxicity aganist human FHC at 0.19 ug/ml measured after 72 hrs by IncuCyte live-cell imaging assay
[7] = system: HT-29; experiment: Cell cycle arrest in human HT-29 cells assessed as accumulation in S phase at 3 ug/ml incubated for 48 hrs by propidium iodide base flow cytometry analysis (reference value: 22.4%); format: functional; settings: dose 3 µg/ml
[8] = system: HT-29; experiment: Cytotoxicity against human HT-29 cells assessed as reduction in cell viability at 5 ug/mL by MTT assay; format: functional, cell-based; settings: dose 5.0 µg/ml
[9] = system: HT-29; experiment: Antiproliferative activity against human HT-29 cells assessed as dead cells by measuring green fluorescent cells at 1 to 3 ug/mL by IncuCyte live-cell imaging assay; format: functional, cell-based
Procedure, shortened: (§1)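 HT-29 cells (5×10^3/well) in DMEM with 10% FBS, cultured 24 h at 37 °C, 5% CO2, then treated with graded concentrations of compound; 0.1% DMSO vehicle control. YOYO-1 iodide DNA dye added; green-fluorescent cells counted as dead, imaged every 2 h for 72 h in an IncuCyte system. Three replicates; mean ± SD of three independent experiments.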

[10] = system: HT-29; experiment: cells; settings: Homo sapiens
[11] = system: FHC; experiment: Antiproliferative activity aganist human FHC at 10 ug/ml measured after 72 hrs by MTT assay; format: cell-based; settings: at 10 µg/mL
[12] = system: HT-29; experiment: Antiproliferative activity against human HT-29 cells assessed as dead cells by measuring green fluorescent cells for 48 to 72 hrs by IncuCyte live-cell imaging assay; format: functional, cell-based
Procedure, shortened: as §1

[13] = system: HT-29; experiment: Cell cycle arrest in human HT-29 cells assessed as accumulation in G0/G1 phase at 1 ug/ml incubated for 48 hrs by propidium iodide base flow cytometry analysis (reference value: 71.6%); format: functional; settings: dose 1 µg/ml
[14] = system: HT-29; experiment: Cell cycle arrest in human HT-29 cells assessed as accumulation in S phase at 0.3 ug/ml incubated for 48 hrs by propidium iodide base flow cytometry analysis (reference value: 22.4%); format: functional; settings: dose 0.3 µg/ml
[15] = target: Serine/threonine-protein kinase B-raf (Homo sapiens, UniProt P15056); experiment: Inhibition of B-Raf (unknown origin) by mobility shift assay
Sequence of Serine/threonine-protein kinase B-raf (P15056 whole entry): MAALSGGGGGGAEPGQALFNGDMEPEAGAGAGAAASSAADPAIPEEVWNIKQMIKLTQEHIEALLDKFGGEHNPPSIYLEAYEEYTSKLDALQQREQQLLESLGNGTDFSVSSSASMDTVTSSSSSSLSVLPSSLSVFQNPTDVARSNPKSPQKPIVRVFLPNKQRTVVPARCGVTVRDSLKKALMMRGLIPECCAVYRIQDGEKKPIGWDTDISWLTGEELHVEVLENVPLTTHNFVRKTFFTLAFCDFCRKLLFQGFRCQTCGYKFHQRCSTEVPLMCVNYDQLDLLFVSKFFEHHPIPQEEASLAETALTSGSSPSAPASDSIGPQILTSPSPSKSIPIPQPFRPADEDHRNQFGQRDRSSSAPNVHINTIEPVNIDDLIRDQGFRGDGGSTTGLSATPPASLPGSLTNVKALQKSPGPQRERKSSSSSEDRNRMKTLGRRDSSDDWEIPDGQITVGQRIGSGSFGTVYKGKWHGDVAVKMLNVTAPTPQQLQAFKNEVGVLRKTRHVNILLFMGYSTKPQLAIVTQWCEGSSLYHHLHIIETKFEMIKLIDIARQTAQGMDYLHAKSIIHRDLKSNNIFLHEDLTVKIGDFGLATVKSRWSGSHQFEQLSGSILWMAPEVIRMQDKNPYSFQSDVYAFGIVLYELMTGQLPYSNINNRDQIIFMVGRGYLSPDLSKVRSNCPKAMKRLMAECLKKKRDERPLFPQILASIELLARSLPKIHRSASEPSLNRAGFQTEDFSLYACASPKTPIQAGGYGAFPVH

[16] = system: HT-29; experiment: Cell cycle arrest in human HT-29 cells assessed as accumulation in S phase at 1 ug/ml incubated for 48 hrs by propidium iodide base flow cytometry analysis (reference value: 22.4%); format: functional; settings: dose 1 µg/ml
[17] = target: T1, Hepatocyte growth factor receptor (Homo sapiens, UniProt P08581); experiment: Inhibition of c-Met (unknown origin) using FAM-labelled peptide and ATP incubated for 10 mins by mobility shift assay
T1 sequence (P08581 whole entry): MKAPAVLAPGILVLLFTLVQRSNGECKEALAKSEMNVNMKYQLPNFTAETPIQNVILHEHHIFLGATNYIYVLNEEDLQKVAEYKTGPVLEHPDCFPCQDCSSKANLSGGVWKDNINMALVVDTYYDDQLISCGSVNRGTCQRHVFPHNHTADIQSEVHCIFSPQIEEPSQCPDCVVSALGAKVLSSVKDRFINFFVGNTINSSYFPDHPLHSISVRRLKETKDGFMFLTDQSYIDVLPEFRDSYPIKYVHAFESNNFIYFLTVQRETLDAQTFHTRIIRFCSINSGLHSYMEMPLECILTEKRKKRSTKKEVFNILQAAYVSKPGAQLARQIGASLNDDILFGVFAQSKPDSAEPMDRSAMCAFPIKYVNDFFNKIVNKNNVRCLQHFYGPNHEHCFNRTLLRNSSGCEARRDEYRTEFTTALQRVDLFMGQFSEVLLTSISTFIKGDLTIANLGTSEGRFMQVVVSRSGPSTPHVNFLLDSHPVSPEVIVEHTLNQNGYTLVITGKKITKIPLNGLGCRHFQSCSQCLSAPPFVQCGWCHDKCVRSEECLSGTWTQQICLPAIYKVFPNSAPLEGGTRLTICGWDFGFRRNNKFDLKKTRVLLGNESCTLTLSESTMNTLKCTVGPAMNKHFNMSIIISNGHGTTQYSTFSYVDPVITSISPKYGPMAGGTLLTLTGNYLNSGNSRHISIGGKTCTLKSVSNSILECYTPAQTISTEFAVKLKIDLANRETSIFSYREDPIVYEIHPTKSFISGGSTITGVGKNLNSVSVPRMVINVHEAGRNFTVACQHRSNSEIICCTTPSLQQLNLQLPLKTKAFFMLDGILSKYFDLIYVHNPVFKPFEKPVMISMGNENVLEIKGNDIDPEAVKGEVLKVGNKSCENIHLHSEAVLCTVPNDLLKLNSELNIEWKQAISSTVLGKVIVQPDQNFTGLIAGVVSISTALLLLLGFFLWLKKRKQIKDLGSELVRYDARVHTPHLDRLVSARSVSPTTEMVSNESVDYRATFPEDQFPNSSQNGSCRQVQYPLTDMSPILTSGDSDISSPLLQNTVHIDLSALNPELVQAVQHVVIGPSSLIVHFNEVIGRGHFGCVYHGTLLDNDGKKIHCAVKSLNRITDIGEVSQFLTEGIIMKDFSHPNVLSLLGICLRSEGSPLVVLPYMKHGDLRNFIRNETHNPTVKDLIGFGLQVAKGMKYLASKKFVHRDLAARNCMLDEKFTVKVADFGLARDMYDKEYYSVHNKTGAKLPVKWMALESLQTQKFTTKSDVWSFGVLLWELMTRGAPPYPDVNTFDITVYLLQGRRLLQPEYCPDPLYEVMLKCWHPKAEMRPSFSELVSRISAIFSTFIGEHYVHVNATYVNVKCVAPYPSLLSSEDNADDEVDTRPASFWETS

[18] = target: Mast/stem cell growth factor receptor Kit (Homo sapiens, UniProt P10721); experiment: Inhibition of c-Kit (unknown origin) using FAM-labelled peptide and ATP incubated for 10 mins by mobility shift assay
Sequence of Mast/stem cell growth factor receptor Kit (P10721 whole entry): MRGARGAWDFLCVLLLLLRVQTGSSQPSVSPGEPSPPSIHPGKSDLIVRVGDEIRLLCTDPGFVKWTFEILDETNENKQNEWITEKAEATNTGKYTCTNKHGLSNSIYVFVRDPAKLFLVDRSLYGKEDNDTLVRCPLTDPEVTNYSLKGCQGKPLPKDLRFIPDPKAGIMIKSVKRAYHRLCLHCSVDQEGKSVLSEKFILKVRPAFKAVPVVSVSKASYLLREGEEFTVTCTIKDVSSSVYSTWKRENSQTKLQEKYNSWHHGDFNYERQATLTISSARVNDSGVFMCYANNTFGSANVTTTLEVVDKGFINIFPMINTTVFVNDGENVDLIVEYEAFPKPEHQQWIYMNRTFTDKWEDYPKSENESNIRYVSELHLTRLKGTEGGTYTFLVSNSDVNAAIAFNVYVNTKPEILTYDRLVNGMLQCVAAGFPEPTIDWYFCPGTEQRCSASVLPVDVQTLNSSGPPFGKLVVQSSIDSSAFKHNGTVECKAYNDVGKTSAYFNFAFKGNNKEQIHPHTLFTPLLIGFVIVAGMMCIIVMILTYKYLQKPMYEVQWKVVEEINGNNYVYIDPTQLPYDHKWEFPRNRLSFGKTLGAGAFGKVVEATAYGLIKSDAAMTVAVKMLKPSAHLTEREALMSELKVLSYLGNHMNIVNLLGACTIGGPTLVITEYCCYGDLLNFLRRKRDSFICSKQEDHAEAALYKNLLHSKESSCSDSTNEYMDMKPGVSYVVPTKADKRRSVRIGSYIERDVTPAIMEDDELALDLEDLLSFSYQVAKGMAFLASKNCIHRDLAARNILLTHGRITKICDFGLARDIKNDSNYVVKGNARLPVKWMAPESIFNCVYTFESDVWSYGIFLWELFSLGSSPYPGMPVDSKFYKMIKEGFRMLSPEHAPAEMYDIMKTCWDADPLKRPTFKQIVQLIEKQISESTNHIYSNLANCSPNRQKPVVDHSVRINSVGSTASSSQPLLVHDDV

[19] = target: Macrophage-stimulating protein receptor (Homo sapiens, UniProt Q04912); experiment: Inhibition of Ron (unknown origin) using FAM-labelled peptide and ATP incubated for 10 mins by mobility shift assay
Sequence of Macrophage-stimulating protein receptor (Q04912 25-304 limits assumed): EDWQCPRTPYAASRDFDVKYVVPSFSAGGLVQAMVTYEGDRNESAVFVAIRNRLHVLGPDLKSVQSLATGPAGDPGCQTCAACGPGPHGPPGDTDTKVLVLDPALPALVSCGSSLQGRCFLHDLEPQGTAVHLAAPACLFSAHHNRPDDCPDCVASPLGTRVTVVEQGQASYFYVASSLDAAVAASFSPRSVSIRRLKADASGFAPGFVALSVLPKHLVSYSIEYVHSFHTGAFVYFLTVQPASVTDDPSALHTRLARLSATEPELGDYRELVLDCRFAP
Sequence of Macrophage-stimulating protein receptor (Q04912 310-1400 limits assumed): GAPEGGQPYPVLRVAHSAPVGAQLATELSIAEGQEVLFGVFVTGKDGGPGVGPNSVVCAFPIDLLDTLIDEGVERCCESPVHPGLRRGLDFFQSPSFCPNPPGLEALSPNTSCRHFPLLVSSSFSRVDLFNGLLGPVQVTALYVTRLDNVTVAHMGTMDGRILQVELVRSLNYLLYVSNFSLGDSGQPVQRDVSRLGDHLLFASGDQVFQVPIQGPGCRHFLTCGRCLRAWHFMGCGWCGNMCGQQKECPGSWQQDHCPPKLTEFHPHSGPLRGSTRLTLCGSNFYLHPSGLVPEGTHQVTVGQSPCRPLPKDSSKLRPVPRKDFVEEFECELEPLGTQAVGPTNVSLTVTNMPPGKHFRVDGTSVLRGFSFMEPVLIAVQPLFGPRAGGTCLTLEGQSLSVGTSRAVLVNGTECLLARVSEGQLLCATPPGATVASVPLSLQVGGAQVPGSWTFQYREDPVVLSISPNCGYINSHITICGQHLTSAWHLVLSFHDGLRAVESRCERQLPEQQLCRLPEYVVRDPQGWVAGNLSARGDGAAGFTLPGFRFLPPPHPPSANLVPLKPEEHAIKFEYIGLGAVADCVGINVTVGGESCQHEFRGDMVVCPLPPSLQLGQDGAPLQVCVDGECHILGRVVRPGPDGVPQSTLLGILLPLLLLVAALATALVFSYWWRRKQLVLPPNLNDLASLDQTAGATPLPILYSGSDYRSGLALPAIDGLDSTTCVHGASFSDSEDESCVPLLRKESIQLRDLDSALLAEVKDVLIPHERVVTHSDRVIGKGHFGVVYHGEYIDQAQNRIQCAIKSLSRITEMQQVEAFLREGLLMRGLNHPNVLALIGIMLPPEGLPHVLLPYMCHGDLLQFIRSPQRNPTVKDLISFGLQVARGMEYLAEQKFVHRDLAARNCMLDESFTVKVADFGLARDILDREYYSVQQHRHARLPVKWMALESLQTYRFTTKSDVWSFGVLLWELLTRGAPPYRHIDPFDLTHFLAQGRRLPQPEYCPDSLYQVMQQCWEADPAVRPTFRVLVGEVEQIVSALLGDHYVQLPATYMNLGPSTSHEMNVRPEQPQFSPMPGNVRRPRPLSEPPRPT

[20] = target: T1, Hepatocyte growth factor receptor; experiment: Inhibition of c-Met (unknown origin) using FAM-labelled peptide and ATP incubated for 10 mins by mobility shift assay relative to control
[21] = system: HT-29; experiment: Cell cycle arrest in human HT-29 cells assessed as accumulation in G2/M phase at 1 ug/ml incubated for 48 hrs by propidium iodide base flow cytometry analysis (reference value: 2.4%); format: functional; settings: dose 1 µg/ml
[22] = target: T2, Tyrosine-protein kinase receptor UFO (Homo sapiens, UniProt P30530); experiment: Inhibition of AXL (unknown origin) using FAM-labelled peptide and ATP incubated for 10 mins by mobility shift assay
T2 sequence (P30530 whole entry): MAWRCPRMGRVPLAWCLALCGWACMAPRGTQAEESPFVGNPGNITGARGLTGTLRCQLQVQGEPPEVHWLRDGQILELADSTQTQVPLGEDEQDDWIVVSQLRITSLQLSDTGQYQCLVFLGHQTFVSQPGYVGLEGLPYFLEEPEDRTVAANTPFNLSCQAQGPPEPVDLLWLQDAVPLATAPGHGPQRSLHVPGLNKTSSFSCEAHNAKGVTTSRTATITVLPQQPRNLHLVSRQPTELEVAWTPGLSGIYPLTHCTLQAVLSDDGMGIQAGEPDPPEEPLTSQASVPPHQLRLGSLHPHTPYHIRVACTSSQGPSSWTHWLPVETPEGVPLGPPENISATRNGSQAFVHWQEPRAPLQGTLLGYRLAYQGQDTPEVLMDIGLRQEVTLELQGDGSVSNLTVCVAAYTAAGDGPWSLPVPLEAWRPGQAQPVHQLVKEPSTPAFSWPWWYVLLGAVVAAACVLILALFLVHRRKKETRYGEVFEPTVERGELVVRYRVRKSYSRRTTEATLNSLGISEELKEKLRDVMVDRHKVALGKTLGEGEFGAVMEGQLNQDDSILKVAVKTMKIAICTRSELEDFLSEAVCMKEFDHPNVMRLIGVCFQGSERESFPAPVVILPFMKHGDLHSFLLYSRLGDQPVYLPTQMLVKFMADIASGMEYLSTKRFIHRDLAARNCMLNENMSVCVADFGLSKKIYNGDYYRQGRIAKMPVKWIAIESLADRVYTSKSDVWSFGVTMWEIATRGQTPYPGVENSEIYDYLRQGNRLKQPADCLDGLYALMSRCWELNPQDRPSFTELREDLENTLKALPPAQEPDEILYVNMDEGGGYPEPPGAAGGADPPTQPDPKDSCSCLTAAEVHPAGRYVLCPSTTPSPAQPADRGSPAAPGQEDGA

[23] = target: Insulin-like growth factor 1 receptor (Homo sapiens, UniProt P08069); experiment: Inhibition of IGF1R (unknown origin) by mobility shift assay
[24] = system: HT-29; experiment: Cell cycle arrest in human HT-29 cells assessed as accumulation in G2/M phase at 0.3 ug/ml incubated for 48 hrs by propidium iodide base flow cytometry analysis (reference value: 2.4%); format: functional; settings: dose 0.3 µg/ml
[25] = target: Proto-oncogene tyrosine-protein kinase Src (Homo sapiens, UniProt P12931); experiment: Inhibition of c-Src (unknown origin) using FAM-labelled peptide and ATP incubated for 10 mins by mobility shift assay
Sequence of Proto-oncogene tyrosine-protein kinase Src (P12931 2-536 limits assumed): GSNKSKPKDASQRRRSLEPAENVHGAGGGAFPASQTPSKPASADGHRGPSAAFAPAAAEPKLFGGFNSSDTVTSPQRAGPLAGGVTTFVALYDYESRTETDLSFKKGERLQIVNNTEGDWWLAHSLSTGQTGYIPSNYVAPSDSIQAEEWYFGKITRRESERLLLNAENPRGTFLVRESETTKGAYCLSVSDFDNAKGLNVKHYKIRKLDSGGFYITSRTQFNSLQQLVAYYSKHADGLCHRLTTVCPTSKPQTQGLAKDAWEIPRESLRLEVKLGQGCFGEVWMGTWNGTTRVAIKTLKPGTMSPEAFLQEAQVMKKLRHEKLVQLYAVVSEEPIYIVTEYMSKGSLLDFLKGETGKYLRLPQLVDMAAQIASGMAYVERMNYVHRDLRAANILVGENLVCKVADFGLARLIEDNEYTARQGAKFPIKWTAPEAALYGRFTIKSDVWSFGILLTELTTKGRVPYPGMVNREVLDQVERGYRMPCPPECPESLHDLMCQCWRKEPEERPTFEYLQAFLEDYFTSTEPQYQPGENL

[26] = target: Platelet-derived growth factor receptor alpha (Homo sapiens, UniProt P16234); experiment: Inhibition of PDGFR alpha (unknown origin) by mobility shift assay
[27] = system: HT-29; experiment: Cytotoxicity against human HT-29 cells assessed as reduction in cell viability measured at 0.56 to 1.67 microg/ml by IncuCyte live-cell imaging assay; settings: dose 0.56-1.67 µg/ml, TDE = time-dependent effect
[28] = system: HT-29; experiment: Cell cycle arrest in human HT-29 cells assessed as accumulation in G0/G1 phase at 0.3 ug/ml incubated for 48 hrs by propidium iodide base flow cytometry analysis (reference value: 71.6%); format: functional; settings: dose 0.3 µg/ml

CNC(=O)c1cc(Oc2ccc(NC(=O)Nc3ccc(Cl)c(C(F)(F)F)c3)c(F)c2)ccn1 [REGORAFENIB]
Activity [1]: Toxic | Activity [2]: 2% | Activity [3]: inactive | Activity [4]: Active | Activity [5]: 78.5% | Activity [6]: Toxic | Activity [7]: 15.7% | Activity [8]: inactive | AC50 [9]: Active | IC50 [10]: 2870 nM | Activity [11]: 13.5% | Activity [12]: Active

COc1cc2c(Oc3ccc(NC(=O)NN4C(=O)CSC4c4cccc(F)c4)cc3)ccnc2cc1OC1CCN(C(=O)NC(C)C)CC1 (configuration not stated)
IC50 [10]: 670 nM

COc1cc2c(Oc3ccc(NC(=O)NN4C(=O)CSC4c4ccccc4F)cc3)ccnc2cc1OC1CCN(C(=O)NC(C)C)CC1 (configuration not stated)
IC50 [10]: 410 nM

COc1cc2c(Oc3ccc(NC(=O)NN4C(=O)CSC4c4ccc(F)cc4)cc3)ccnc2cc1OC1CCN(C(=O)NC(C)C)CC1 (configuration not stated)
IC50 [10]: 860 nM

COc1cc2c(Sc3ccc(NC(=O)NN4C(=O)CSC4c4c(F)cccc4F)cc3)ccnc2cc1OC1CCN(C(=O)NC(C)C)CC1 (configuration not stated)
IC50 [10]: 420 nM

COc1cc2c(Sc3ccc(NC(=O)NN4C(=O)CSC4c4c(F)cccc4F)cc3)ccnc2cc1OCC1CCN(C(=O)NC(C)C)CC1 (configuration not stated)
IC50 [10]: 390 nM

COc1cc2c(Oc3ccc(NC(=O)NN4C(=O)CSC4c4c(F)cc(F)cc4F)cc3)ccnc2cc1OC1CCN(C(=O)NC(C)C)CC1 (configuration not stated)
IC50 [10]: 910 nM

COc1cc2c(Oc3ccc(NC(=O)NN4C(=O)CSC4c4ccccc4)cc3)ccnc2cc1OC1CCN(C(=O)NC(C)C)CC1 (configuration not stated)
IC50 [10]: 1260 nM

COc1cc2c(Oc3ccc(NC(=O)NN4C(=O)CSC4c4ccc(F)c(F)c4)cc3)ccnc2cc1OC1CCN(C(=O)NC(C)C)CC1 (configuration not stated)
IC50 [10]: 1060 nM

CCCCNC(=O)N1CCC(Oc2cc3nccc(Oc4ccc(NC(=O)NN5C(=O)CSC5c5ccc(F)cc5)cc4)c3cc2OC)CC1 (configuration not stated)
IC50 [10]: 1700 nM

COc1cc2nccc(Sc3ccc(NC(=O)NN4C(=O)CSC4c4c(F)cccc4F)cc3)c2cc1OCC1CCN(C(=O)NC(C)C)CC1 (configuration not stated)
IC50 [10]: > 10000 nM

COc1cc2c(Oc3ccc(NC(=O)NN4C(=O)CSC4c4cccc(F)c4F)cc3)ccnc2cc1OC1CCN(C(=O)NC(C)C)CC1 (configuration not stated)
IC50 [10]: 790 nM

COc1cc2c(Sc3ccc(NC(=O)NN4C(=O)CSC4c4c(F)cccc4F)cc3)ccnc2cc1OC1CCCN(C(=O)NC(C)C)C1 (configuration not stated)
IC50 [10]: > 10000 nM

COc1cc2c(Oc3ccc(NC(=O)NN4C(=O)CSC4c4c(F)cccc4F)cc3)ccnc2cc1OC1CCN(C(=O)NC(C)C)CC1 (configuration not stated)
Activity [13]: 71.5% | Activity [14]: 19.7% | IC50 [15]: > 10 µM | Activity [1]: Toxic | Activity [2]: 4.4% | Activity [16]: 20.3% | Activity [3]: Dose-dependent effect | IC50 [17]: 382 nM | IC50 [18]: > 10 µM | IC50 [19]: 122 nM | IC50 [20]: 382 nM | Activity [4]: Active | Activity [5]: 71.2% | Activity [21]: 4.3% | Activity [7]: 18.3% | Activity [8]: Active | IC50 [22]: 632 nM | Activity ([9]; dose 1-3 µg/ml, time 48-72 hrs, TDE = time-dependent effect): Tde | IC50 [10]: 310 nM | Activity [11]: 26.7% | IC50 [23]: > 10 µM | Activity [24]: 3.8% | IC50 [25]: 421 nM | IC50 [26]: 384 nM | Activity [27]: Tde | Activity ([12]; dose 1-3 µg/ml, time 48-72 hrs): Dose-dependent effect | Activity [28]: 71.3%

COc1cc2c(Oc3cccc(NC(=O)NN4C(=O)CSC4c4c(F)cccc4F)c3)ccnc2cc1OC1CCN(C(=O)NC(C)C)CC1 (configuration not stated)
IC50 [10]: > 10000 nM

COc1cc2c(Sc3ccc(NC(=O)NN4C(=O)CSC4c4c(F)cccc4F)cc3)cc(N)nc2cc1OC1CCN(C(=O)NC(C)C)CC1 (configuration not stated)
IC50 [10]: 5600 nM

COc1cc2c(Oc3ccc(NC(=O)NN4C(=O)CSC4c4ccc(F)cc4)cc3)ccnc2cc1OC1CCN(C(=O)NC2CCCCC2)CC1 (configuration not stated)
IC50 [10]: 3420 nM

COc1cc2c(Oc3ccc(NC(=O)NN4C(=O)CSC4c4ccc(F)cc4)cc3)ccnc2cc1OC1CCN(C(=O)NCc2ccccc2)CC1 (configuration not stated)
IC50 [10]: 6600 nM

CCNC(=O)N1CCC(Oc2cc3nccc(Oc4ccc(NC(=O)NN5C(=O)CSC5c5ccc(F)cc5)cc4)c3cc2OC)CC1 (configuration not stated)
IC50 [10]: 2250 nM

COc1cc2c(Oc3ccc(NC(=O)NN4C(=O)CSC4c4ccc(F)cc4F)cc3)ccnc2cc1OC1CCN(C(=O)NC(C)C)CC1 (configuration not stated)
IC50 [10]: 950 nM
